Measured values: paper PMC2902143 (Journal of RNAi and Gene Silencing : An International …, 2010)

Experiments:
HIV-1 in T-cells = conditions: ref Agbottah et al, 2005; cited from earlier work
HIV-1 in monocytes = conditions: ref Agbottah et al, 2005; cited from earlier work
HIV-1 LTR [1] = assay: ChIP assay on the HIV-1 LTR in TZM-bl cells; type: cell-based; conditions: TSA for 7 days
In short: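 TZM-bl cells carry an integrated HIV-1 LTR and were grown in DMEM with 10% FBS, 2mM L-glutamine and antibiotics. Cells were treated 7 days with sub-lethal TSA, then switched to complete medium and transfected with TAR-WT or control TAR-D RNA. ChIP was done on day 8 with HDAC-1 and Ago2 antibodies. Precipitated DNA was amplified with 0.1uM HIV-1 LTR primers.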

HIV-1 LTR [2] = assay: Luciferase assay in TSA treated TZM-bl cells; type: cell-based; conditions: TSA treatment
In short: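 TZM-bl cells, which carry a stably integrated HIV-1 LTR-luciferase reporter, were treated with TSA for 7 days and then with test compound. Firefly luciferase activity was measured with the BrightGlo Luciferase Assay.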

[3] = system: infected ACH2, J1.1, OM10.1, U1 and uninfected CEM, Jurkat T-cells, and U937 cells; assay: MTT assay on infected and uninfected cells; type: cell-based; conditions: 50nM and 10μM
In short: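 Cell viability was measured by MTT assay at 50nM and at a high drug level. Uninfected CEM, Jurkat and U937 cells were grown in RPMI 1640 with FBS, L-glutamine and penicillin/streptomycin at 37°C, 5% CO2.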

[4] = cited from earlier work
HIV-1 LTR [5] = assay: HIV-1 LTR-CAT assay in HCT116 WT cells; type: cell-based; conditions: Flavopiridol, CR8#13, F07#13 100nM, 9AA 1000nM, 48hrs
In short: (§1)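 HIV-1 LTR-CAT plasmid was transfected into HCT116 cells with or without pc-Tat. Six hours later, cells were treated with DMSO or test compound and incubated 48hrs at 37°C in complete DMEM. Dicer-/- extract was used at one tenth the amount of WT extract.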

HIV-1 LTR [6] = assay: HIV-1 LTR-CAT assay in HCT116 Dicer-/- cells; type: cell-based; conditions: HCT116 Dicer-/- compared with HCT116 WT; 100nM; 48hrs
In short: as §1

HIV-1 (pNL4.3) = assay: Reverse transcriptase assay, pNL4.3 electroporated U937 cells; type: cell-based; conditions: Flavopiridol 200nM, 48 hours post drug treatment

Which “Inhibition of HIV-1 in T-cells” value (HIV-1 in T-cells) does the source give for `CC[C@H](CO)Nc1nc(NCc2ccccc2)c2ncn(C(C)C)c2n1` [Cyc202, R-roscovitine] here?
The value was “effective inhibitor”.

And the “Inhibition of HIV-1 in monocytes” value (HIV-1 in monocytes)?
Its value is “not in monocytes”.

Which “Association of HDAC-1 and Ago2 with the HIV-1 LTR (ChIP)” value (HIV-1 LTR [1]) does the source give for `CC(/C=C/C(=O)NO)=C\[C@@H](C)C(=O)c1ccc(N(C)C)cc1` [TSA, Trichostatin-A] here?
The value was “association was lost”.

And the “Luciferase activity of integrated HIV-1-Luc” value (HIV-1 LTR [2])?
Its value is “increased Luciferase activity”.

What does the source list for `CC[C@H](CO)Nc1nc(NCc2ccc(-c3ccccn3)cc2)c2ncn(C(C)C)c2n1` [CR8]?
Cell killing of uninfected cells (MTT assay) [3]: some cell killing of uninfected cells; Potency relative to Cyc202 [4]: roughly 25 times

Which “Inhibition of Tat-mediated HIV-1 LTR transcription (CAT assay)” value (“Inhibition … (CAT assay)” below) (HIV-1 LTR [5]) does the source give for `CN1CC[C@H](c2c(O)cc(O)c3c(=O)cc(-c4ccccc4Cl)oc23)[C@H](O)C1` [Flavopiridol] here?
Its value is “inhibited viral transcription significantly better in cells that contained Dicer”.

What about the “Inhibition … (CAT assay)” value (HIV-1 LTR [6]) of the same compound?
The value was “less potent”.

What about the “RT levels in supernatant” value (HIV-1 (pNL4.3)) of the same compound?
The value was “able to decrease RT levels in both cell lines”.

With `Nc1c2ccccc2nc2ccccc12` [9AA, 9-Aminoacridine] as the compound, how does the “Inhibition … (CAT assay)” value (HIV-1 LTR [5]) read?
The value was “moderate effects”.
